Activity data for three compounds are collected here from ChEMBL document CHEMBL1147086, “Composite synthetic lethal identification of membrane traffic inhibitors” (Proc Natl Acad Sci U S A, 2007).

Common to all, as to format: organism-based
Settings in all cases: in vivo

The test system of data set [1] is Saccharomyces cerevisiae. Kind of data set: Toxicity against wild type yeast MDY326 assessed as 2 fold reduction of cell growth at 14 uM. The essentials:
(§1)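 Wild-type strain MDY326 (pdr5Δ snq2Δ) diluted to OD600 0.0003 in YPD, compound serially diluted into 30 μl cultures, grown 18–24 h at 30°C humidified; OD490 read after vortexing, normalized to untreated/DMSO wells; value is the concentration producing 2-fold growth inhibition.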

Data set [2] deals with Saccharomyces cerevisiae. Kind of data set: Toxicity against wild type yeast MDY326 assessed as 2 fold reduction of cell growth at 130 uM.
In data set [3] the test system is Saccharomyces cerevisiae. Kind of data set: Toxicity against wild type yeast MDY326 assessed as 2 fold reduction of cell growth at 95 uM. The essentials: as §1

On to `CC(=O)c1ccc(N2CCN(Cc3cccc(Cl)c3Cl)CC2)cc1`, for which the Activity entry with Saccharomyces cerevisiae [1] is listed as “Toxic”.

Turning to `CC(=O)c1ccc(N2CCN(CC3CCCC3)CC2)cc1`, the Activity result in the data set with Saccharomyces cerevisiae [2] is reported as “Toxic”.

Turning to `CC(=O)c1ccc(N2CCN(Cc3cccc(F)c3)CC2)cc1`, the Activity entry with Saccharomyces cerevisiae [3] is on record as “Toxic”.
